Reference: ChEMBL document CHEMBL1126973, “Synthesis and tubulin binding of novel C-10 analogues of colchicine” (J Med Chem, 1993)

How the values were obtained:
Type in all cases: functional
Mus musculus [1] = species on record: Mus musculus; experiment: Percent inhibition of [3H]colchicine binding to tubulin with molar ratio of 1:10 (inhibitor: [3H]colchicine)
Mus musculus [2] = species on record: Mus musculus; experiment: Concentration required to effect a 50% reduction in microtubule polymerization; conditions: read-out: I50
Summary of the method: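 GTP was added to 1 mM final and the sample warmed to 37 °C. Turbidity was followed at 400 nm, and percent inhibition was taken from plateau absorbance versus a no-ligand control. I50 was interpolated from the inhibition–concentration plot.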

Mus musculus [3] = species on record: Mus musculus; experiment: Percent inhibition of [3H]-colchicine binding to tubulin with molar ratio of 1:1 (inhibitor: [3H]-colchicine)
Summary of the method: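 5 µM ligand, 5 µM tubulin and 5 µM [3H]colchicine in PMEG buffer (PME plus 0.1 mM GTP) were incubated 1.5 h at 37 °C, then quenched on ice. Bound label was separated by centrifuged G-50 gel filtration and counted by scintillation. Percent inhibition is relative to a no-ligand control, run in quadruplicate and averaged.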

CCC(C)c1ccc2c(cc1=O)[C@@H](NC(C)=O)CCc1cc(OC)c(OC)c(OC)c1-2 (some centres not stated)
Inhibition (Mus musculus [1]): 57.1%
IC50 (Mus musculus [2]): 10 µM
Inhibition (Mus musculus [3]): 19.6%

COc1cc2c(c(OC)c1OC)-c1ccc(I)c(=O)cc1[C@@H](NC(C)=O)CC2
Inhibition (Mus musculus [1]): 98.3%
IC50 (Mus musculus [2]): 3.8 µM
Inhibition (Mus musculus [3]): 74%

COc1cc2c(c(OC)c1OC)-c1ccc(OC(C)C)c(=O)cc1[C@@H](NC(C)=O)CC2
Inhibition (Mus musculus [1]): 50.5%
IC50 (Mus musculus [2]): 23 µM
Inhibition (Mus musculus [3]): 10.1%

COc1cc2c(c(OC)c1OC)-c1ccc(Br)c(=O)cc1[C@@H](NC(C)=O)CC2
Inhibition (Mus musculus [1]): 97.4%
IC50 (Mus musculus [2]): 3.3 µM
Inhibition (Mus musculus [3]): 59.4%

COc1cc2c(c(OC)c1OC)-c1ccc(C(C)C)c(=O)cc1[C@@H](NC(C)=O)CC2
Inhibition (Mus musculus [1]): 90%
IC50 (Mus musculus [2]): 4.2 µM
Inhibition (Mus musculus [3]): 44.9%

COc1cc2c(c(OC)c1OC)-c1ccc(C(C)(C)C)c(=O)cc1[C@@H](NC(C)=O)CC2
Inhibition (Mus musculus [1]): 69.4%
IC50 (Mus musculus [2]): 4.2 µM
Inhibition (Mus musculus [3]): 21.9%

COc1cc2c(c(OC)c1OC)-c1ccc(N=[N+]=[N-])c(=O)cc1[C@@H](NC(C)=O)CC2
Inhibition (Mus musculus [1]): 95.8%
IC50 (Mus musculus [2]): 4.2 µM
Inhibition (Mus musculus [3]): 51.1%

CCc1ccc2c(cc1=O)[C@@H](NC(C)=O)CCc1cc(OC)c(OC)c(OC)c1-2
Inhibition (Mus musculus [1]): 96.5%
IC50 (Mus musculus [2]): 4.2 µM
Inhibition (Mus musculus [3]): 54.9%

CCOc1ccc2c(cc1=O)[C@@H](NC(C)=O)CCc1cc(OC)c(OC)c(OC)c1-2
Inhibition (Mus musculus [1]): 75%
IC50 (Mus musculus [2]): 6.1 µM
Inhibition (Mus musculus [3]): 24.6%

COc1cc2c(c(OC)c1OC)-c1ccc(-c3ccccc3)c(=O)cc1[C@@H](NC(C)=O)CC2
Inhibition (Mus musculus [1]): 25.6%
IC50 (Mus musculus [2]): 57 µM
Inhibition (Mus musculus [3]): 10.6%

COc1cc2c(c(OC)c1OC)-c1ccc(Cl)c(=O)cc1[C@@H](NC(C)=O)CC2
Inhibition (Mus musculus [1]): 96.2%
IC50 (Mus musculus [2]): 3.7 µM
Inhibition (Mus musculus [3]): 57.2%

CCCCc1ccc2c(cc1=O)[C@@H](NC(C)=O)CCc1cc(OC)c(OC)c(OC)c1-2
Inhibition (Mus musculus [1]): 24.7%
IC50 (Mus musculus [2]): 26 µM
Inhibition (Mus musculus [3]): 13.9%

COc1cc2c(c(OC)c1OC)-c1ccc(C)c(=O)cc1[C@@H](NC(C)=O)CC2
Inhibition (Mus musculus [1]): 96.7%
IC50 (Mus musculus [2]): 4.1 µM
Inhibition (Mus musculus [3]): 56.6%

CCCOc1ccc2c(cc1=O)[C@@H](NC(C)=O)CCc1cc(OC)c(OC)c(OC)c1-2
Inhibition (Mus musculus [1]): 54.8%
IC50 (Mus musculus [2]): 11 µM
Inhibition (Mus musculus [3]): 16.6%

COc1cc2c(c(OC)c1OC)-c1ccc(CC(C)C)c(=O)cc1[C@@H](NC(C)=O)CC2
Inhibition (Mus musculus [1]): 36.7%
IC50 (Mus musculus [2]): 8.5 µM
Inhibition (Mus musculus [3]): 13.4%

CCCc1ccc2c(cc1=O)[C@@H](NC(C)=O)CCc1cc(OC)c(OC)c(OC)c1-2
Inhibition (Mus musculus [1]): 89.2%
IC50 (Mus musculus [2]): 3.5 µM
Inhibition (Mus musculus [3]): 41.7%

COc1cc2c(c(OC)c1OC)-c1ccc(F)c(=O)cc1[C@@H](NC(C)=O)CC2
Inhibition (Mus musculus [1]): 50.2%
IC50 (Mus musculus [2]): 8.2 µM
Inhibition (Mus musculus [3]): 11%

COc1cc2c(c(OC)c1OC)-c1cccc(=O)cc1[C@@H](NC(C)=O)CC2 [CHOLCHICIDE]
Inhibition (Mus musculus [1]): 53.7%
IC50 (Mus musculus [2]): 7.9 µM
Inhibition (Mus musculus [3]): 13.2%

COc1cc2c(c(OC)c1OC)-c1ccc(OC)c(=O)cc1[C@@H](NC(C)=O)CC2 [COLCHICINE]
Inhibition (Mus musculus [1]): 89.7%
IC50 (Mus musculus [2]): 5.1 µM
Inhibition (Mus musculus [3]): 37.2%
